# Measured values taken from ChEMBL document CHEMBL5390295, “Isolinderalactone Ameliorates the Pathology of Alzheimer's Disease by Inhibiting the JNK Signaling Pathway” (2023).
# Active and inactive are the calls of the source. The calls are words filed in the database; no cut-off is given here.
# Experiments:
# [1] = system: PC-12; test: Induction of apoptosis in Abeta1-42 induced rat PC12 cells assessed as early apoptosis at 10 uM preincubated for 3 hrs followed by Abeta1-42 induction and measured after 24 hrs by Annexin V-FITC/PI staining based flow cytometry analysis (reference value: 1.5%); type: functional; details: time 27 hrs
# [2] = system: PC-12; test: Induction of apoptosis in Abeta1-42 induced rat PC12 cells assessed as late apoptosis at 10 uM preincubated for 3 hrs followed by Abeta1-42 induction and measured after 24 hrs by Annexin V-FITC/PI staining based flow cytometry analysis (reference value: 0.7%); type: functional; details: time 27 hrs
# [3] = system: PC-12; test: Neuroprotective activity against in Abeta1-42 induced rat PC12 cells assessed as effect on ERK protein level at 10 uM preincubated for 3 hrs followed by Abeta1-42 induction and measured after 24 hrs by Western blot analysis; type: functional, cell-based; details: time 27.0 hrs
# Procedure, shortened: (§1)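 Aβ1–42 challenge in PC12 cells was 10 μM for 24 h after 3 h pretreatment at 10 μM. SP600125 (1.25 μM) was added 0.5 h before pretreatment where used. Cells were lysed in RIPA and protein measured by BCA. Blotting used PVDF transfer, 5% BSA/TBST block for 2 h, primaries 1:1000 overnight at 4 °C, and HRP secondary for 2 h. Bcl-2/Bax ratio and band intensities were quantified.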
# [4] = system: PC-12; test: Neuroprotective activity against in Abeta1-42 induced rat PC12 cells assessed as effect on P38MAPK protein level at 10 uM preincubated for 3 hrs followed by Abeta1-42 induction and measured after 24 hrs by Western blot analysis; type: functional, cell-based; details: time 27.0 hrs; procedure, shortened: as §1
# [5] = system: PC-12; test: Neuroprotective activity against Abeta1-42 induced rat PC12 cells assessed as effect on Bcl2/Bax ratio level at 10 uM preincubated for 3 hrs followed by Abeta1-42 induction and measured after 24 hrs in the presence of SP600125 by Western blot analysis; type: functional, cell-based; details: time 27.0 hrs; procedure, shortened: as §1
# [6] = system: Mus musculus; test: Anti-alzheimer activity in hippocampus of APP/PS1 dE9 double transgenic mouse model assessed as reduction in glial cell aggregation at 1 to 10 mg/kg, ip administered once daily for 30 consecutive days by immunofluorescence staining; type: functional, organism-based; details: dose 1-10 mg/kg, time 30.0 day
# Procedure, shortened: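 Brains from dosed female APP/PS1 mice (10 months) were fixed in 4% paraformaldehyde at 4 °C for 24–48 h, taken through a sucrose gradient and OCT, and cut into 15 μm sections. Sections were permeabilized with 0.3% Triton X-100, blocked in 10% BSA for 1 h, and incubated with primary antibody overnight at 4 °C (1:200). Secondary was 1:500 for 1 h at 25 °C, with DAPI counterstain and confocal imaging, in triplicate.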
# [7] = system: Mus musculus; test: Anti-alzheimer activity in hippocampus of APP/PS1 dE9 double transgenic mouse model assessed as reduction in APP/beta-amyloid level at 10 mg/kg, ip administered once daily for 30 consecutive days by Western blot analysis; type: functional, organism-based; details: time 30.0 day
# Procedure, shortened: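 Hippocampal homogenates from dosed APP/PS1 mice were extracted in RIPA and protein measured by BCA. Samples were run by SDS electrophoresis, transferred to 0.22 μm PVDF for 90 min, blocked with 5% BSA in TBST for 2 h at RT, and probed with primaries 1:1000 overnight at 4 °C. HRP secondary was applied for 2 h at RT.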
compound,measurement,setting,value
C=C[C@@]1(C)Cc2occ(C)c2[C@@H]2OC(=O)C(=C)[C@@H]21 [ISOLINDERALACTONE],Activity,[1],2%
same,Activity,[2],0.4%
same,Activity,[3],inactive
same,Activity,[4],inactive
same,Activity,[5],inactive
same,Activity,[6],Active
same,Activity,[7],Active
